Source: ChEMBL document CHEMBL1154099, “Synthesis and evaluation of in vitro anti-microbial and anti-tubercular activity of 2-styryl benzimidazoles” (2009)
Values after ≈ are worked out from the molar mass of the structure shown.

How the values were obtained:
Type in all cases: functional
Enterococcus faecalis = experiment: Antibacterial activity against Enterococcus faecalis ATCC 29212 after 18 to 20 hrs by twofold tube dilution method
Method in brief: (§1)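 Bacterial cultures grown 18–24 h at 37 ± 1 °C in Mueller–Hinton Broth. Testing by twofold tube dilution in Mueller–Hinton Broth, pH 7.4. Inoculated broth-only tubes served as controls. MIC taken as the lowest concentration preventing visible growth.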

Staphylococcus aureus = experiment: Antibacterial activity against Staphylococcus aureus ATCC 25923 after 18 to 20 hrs by twofold tube dilution method; method in brief: as §1
Candida albicans = experiment: Antifungal activity against Candida albicans ATCC 10145 after 48 hrs by twofold tube dilution method; conditions: ATCC 10145, 48 h
Method in brief: (§2)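 Fungi maintained in Sabouraud Dextrose Broth for 48 h at 25 ± 1 °C. Testing by twofold dilution in Sabouraud Dextrose Broth, pH 7.4, with DMSO stocks serially diluted from 125 to 1 µg/ml. Inoculated broth-only tubes served as controls. After 48 h at 25 ± 1 °C, the last tube showing no growth was recorded as the MIC.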

[1] = test system: Mycobacterium tuberculosis; experiment: Antitubercular activity against Mycobacterium tuberculosis H37Rv by microplate alamar blue assay
Method in brief: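 M. tuberculosis H37Rv, with compounds that reached at least 90% inhibition in the primary screen. Serial dilution to lower concentrations, microplate Alamar blue assay. MIC taken as the lowest inhibitory concentration. Streptomycin used as reference.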

Aspergillus fumigatus = experiment: Antifungal activity against Aspergillus fumigatus after 48 hrs by twofold tube dilution method; method in brief: as §2
Escherichia coli = experiment: Antibacterial activity against Escherichia coli ATCC 25922 after 18 to 20 hrs by twofold tube dilution method; method in brief: as §1
Klebsiella pneumoniae = experiment: Antibacterial activity against Klebsiella pneumoniae ATCC 13883 after 18 to 20 hrs by twofold tube dilution method; method in brief: as §1
[2] = test system: Mycobacterium tuberculosis; experiment: Antitubercular activity against Mycobacterium tuberculosis H37Rv at 7.25 ug/ml by microplate alamar blue assay
Method in brief: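 M. tuberculosis H37Rv (ATCC 27294) in BACTEC 12B medium, broth microdilution with microplate Alamar blue read-out. Primary screen at a single concentration of 7.25 µg/ml. Result expressed as percent inhibition.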

## Oc1cccc(/C=C/c2nc3cc(Br)ccc3[nH]2)c1
Enterococcus faecalis
  MIC: 1 µg/mL (≈ 3.17 µM)
Staphylococcus aureus
  MIC: 1 µg/mL (≈ 3.17 µM)
Candida albicans
  MIC: 4 µg/mL (≈ 12.7 µM)
[1]
  MIC: > 75 µg/mL
Aspergillus fumigatus
  MIC: 8 µg/mL (≈ 25.4 µM)
Escherichia coli
  MIC: 4 µg/mL (≈ 12.7 µM)
Klebsiella pneumoniae
  MIC: 4 µg/mL (≈ 12.7 µM)

## O=[N+]([O-])c1ccc2[nH]c(/C=C/c3cccc(O)c3)nc2c1
Enterococcus faecalis
  MIC: 31.2 µg/mL (≈ 111 µM)
Staphylococcus aureus
  MIC: 4 µg/mL (≈ 14.2 µM)
Candida albicans
  MIC: 31.2 µg/mL (≈ 111 µM)
[1]
  MIC: > 75 µg/mL
Aspergillus fumigatus
  MIC: 62.5 µg/mL (≈ 222 µM)
Escherichia coli
  MIC: 31.2 µg/mL (≈ 111 µM)
Klebsiella pneumoniae
  MIC: 31.2 µg/mL (≈ 111 µM)

## O=[N+]([O-])c1ccc2[nH]c(/C=C/c3ccc4c(c3)OCO4)nc2c1
Enterococcus faecalis
  MIC: 31.2 µg/mL (≈ 101 µM)
Staphylococcus aureus
  MIC: 31.2 µg/mL (≈ 101 µM)
Candida albicans
  MIC: 16.1 µg/mL (≈ 52.1 µM)
[1]
  MIC: > 75 µg/mL
Aspergillus fumigatus
  MIC: 16.1 µg/mL (≈ 52.1 µM)
Escherichia coli
  MIC: 31.2 µg/mL (≈ 101 µM)
Klebsiella pneumoniae
  MIC: 62.5 µg/mL (≈ 202 µM)

## COc1ccc(/C=C/c2nc3cc([N+](=O)[O-])ccc3[nH]2)cc1OC
Enterococcus faecalis
  MIC: 31.2 µg/mL (≈ 96.1 µM)
Staphylococcus aureus
  MIC: 31.2 µg/mL (≈ 96.1 µM)
Candida albicans
  MIC: 16.1 µg/mL (≈ 49.6 µM)
[1]
  MIC: > 75 µg/mL
Aspergillus fumigatus
  MIC: 31.2 µg/mL (≈ 96.1 µM)
Escherichia coli
  MIC: 31.2 µg/mL (≈ 96.1 µM)
Klebsiella pneumoniae
  MIC: 16.1 µg/mL (≈ 49.6 µM)

## Cc1ccc(/C=C/c2nc3cc([N+](=O)[O-])ccc3[nH]2)cc1
Enterococcus faecalis
  MIC: 16.1 µg/mL (≈ 57.7 µM)
Staphylococcus aureus
  MIC: 4 µg/mL (≈ 14.3 µM)
Candida albicans
  MIC: 31.2 µg/mL (≈ 112 µM)
[1]
  MIC: > 75 µg/mL
Aspergillus fumigatus
  MIC: 31.2 µg/mL (≈ 112 µM)
Escherichia coli
  MIC: 62.5 µg/mL (≈ 224 µM)
Klebsiella pneumoniae
  MIC: 16.1 µg/mL (≈ 57.7 µM)

## OC(Cn1cncn1)(Cn1cncn1)c1ccc(F)cc1F [FLUCONAZOLE]
Candida albicans
  MIC: 2 µg/mL (≈ 6.53 µM)
Aspergillus fumigatus
  MIC: 2 µg/mL (≈ 6.53 µM)

## O=C(O)c1cn(C2CC2)c2cc(N3CCNCC3)c(F)cc2c1=O [CIPROFLOXACIN]
Enterococcus faecalis
  MIC: 0.7 µg/mL (≈ 2.11 µM)
Staphylococcus aureus
  MIC: 0.78 µg/mL (≈ 2.35 µM)
Klebsiella pneumoniae
  MIC: 0.19 µg/mL (≈ 0.573 µM)

## O=[N+]([O-])c1ccc2[nH]c(/C=C/c3ccc(Cl)cc3Cl)nc2c1
Enterococcus faecalis
  MIC: 31.2 µg/mL (≈ 93.5 µM)
Staphylococcus aureus
  MIC: 31.2 µg/mL (≈ 93.5 µM)
Candida albicans
  MIC: 16.1 µg/mL (≈ 48.2 µM)
[1]
  MIC: > 75 µg/mL
[2]
  inhibition at 7.25 µg/mL: 45%
Aspergillus fumigatus
  MIC: 31.2 µg/mL (≈ 93.5 µM)
Escherichia coli
  MIC: 62.5 µg/mL (≈ 187 µM)
Klebsiella pneumoniae
  MIC: 62.5 µg/mL (≈ 187 µM)

## CN[C@@H]1[C@H](O[C@H]2[C@H](O[C@H]3[C@H](O)[C@@H](O)[C@H](N=C(N)N)[C@@H](O)[C@@H]3N=C(N)N)O[C@@H](C)[C@]2(O)C=O)O[C@@H](CO)[C@H](O)[C@H]1O [STREPTOMYCIN]
[2]
  inhibition at 7.25 µg/mL: 100%

## Cc1ccc(/C=C/c2nc3cc(Br)ccc3[nH]2)cc1
Enterococcus faecalis
  MIC: 31.2 µg/mL (≈ 99.8 µM)
Staphylococcus aureus
  MIC: 31.2 µg/mL (≈ 99.8 µM)
Candida albicans
  MIC: 4 µg/mL (≈ 12.8 µM)
[1]
  MIC: > 75 µg/mL
[2]
  inhibition at 7.25 µg/mL: 63%
Aspergillus fumigatus
  MIC: 8 µg/mL (≈ 25.5 µM)
Escherichia coli
  MIC: 16 µg/mL (≈ 51.1 µM)
Klebsiella pneumoniae
  MIC: 8 µg/mL (≈ 25.5 µM)

## Brc1ccc2[nH]c(/C=C/c3ccc4c(c3)OCO4)nc2c1
Enterococcus faecalis
  MIC: 31.2 µg/mL (≈ 91.1 µM)
Staphylococcus aureus
  MIC: 8 µg/mL (≈ 23.3 µM)
Candida albicans
  MIC: 31.2 µg/mL (≈ 91.1 µM)
[1]
  MIC: > 75 µg/mL
Aspergillus fumigatus
  MIC: 31.2 µg/mL (≈ 91.1 µM)
Escherichia coli
  MIC: 31.2 µg/mL (≈ 91.1 µM)
Klebsiella pneumoniae
  MIC: 16.1 µg/mL (≈ 47 µM)

## Brc1ccc2[nH]c(/C=C/c3ccccc3)nc2c1
Enterococcus faecalis
  MIC: 16.1 µg/mL (≈ 53.9 µM)
Staphylococcus aureus
  MIC: 2 µg/mL (≈ 6.69 µM)
Candida albicans
  MIC: 8 µg/mL (≈ 26.7 µM)
[1]
  MIC: > 75 µg/mL
[2]
  inhibition at 7.25 µg/mL: 83%
Aspergillus fumigatus
  MIC: 8 µg/mL (≈ 26.7 µM)
Escherichia coli
  MIC: 16.1 µg/mL (≈ 53.9 µM)
Klebsiella pneumoniae
  MIC: 31.2 µg/mL (≈ 104 µM)

## O=[N+]([O-])c1ccc2[nH]c(/C=C/c3ccccc3)nc2c1
Enterococcus faecalis
  MIC: 31.2 µg/mL (≈ 118 µM)
Staphylococcus aureus
  MIC: 8 µg/mL (≈ 30.2 µM)
Candida albicans
  MIC: 16.1 µg/mL (≈ 60.8 µM)
[1]
  MIC: > 75 µg/mL
Aspergillus fumigatus
  MIC: 16.1 µg/mL (≈ 60.8 µM)
Escherichia coli
  MIC: 31.2 µg/mL (≈ 118 µM)
Klebsiella pneumoniae
  MIC: 4 µg/mL (≈ 15.1 µM)

## COc1ccc(/C=C/c2nc3cc(Br)ccc3[nH]2)cc1OC
Enterococcus faecalis
  MIC: 2 µg/mL (≈ 5.57 µM)
Staphylococcus aureus
  MIC: 2 µg/mL (≈ 5.57 µM)
Candida albicans
  MIC: 1 µg/mL (≈ 2.78 µM)
[1]
  MIC: > 75 µg/mL
[2]
  inhibition at 7.25 µg/mL: 54%
Aspergillus fumigatus
  MIC: 2 µg/mL (≈ 5.57 µM)
Escherichia coli
  MIC: 31.2 µg/mL (≈ 87 µM)
Klebsiella pneumoniae
  MIC: 8 µg/mL (≈ 22.3 µM)

## Clc1ccc(/C=C/c2nc3cc(Br)ccc3[nH]2)c(Cl)c1
Enterococcus faecalis
  MIC: 8 µg/mL (≈ 21.7 µM)
Staphylococcus aureus
  MIC: 16.1 µg/mL (≈ 43.8 µM)
Candida albicans
  MIC: 31.2 µg/mL (≈ 84.9 µM)
[1]
  MIC: > 75 µg/mL
[2]
  inhibition at 7.25 µg/mL: 76%
Aspergillus fumigatus
  MIC: 16.1 µg/mL (≈ 43.8 µM)
Escherichia coli
  MIC: 31.2 µg/mL (≈ 84.9 µM)
Klebsiella pneumoniae
  MIC: 2 µg/mL (≈ 5.43 µM)
